ASAP1 inh: ASAP1 ArfGAP inhibition | Q9ULH1 | ASAP1-stimulated ARF1 GTP hydrolysis, GDP FP detection | inhibition, % at 16.5 µM | hit rate 0.19% among 360,000 | AID 624377; in the data active = inhibition above about 25%
Target sequence (Q9ULH1 325-724 limits assumed): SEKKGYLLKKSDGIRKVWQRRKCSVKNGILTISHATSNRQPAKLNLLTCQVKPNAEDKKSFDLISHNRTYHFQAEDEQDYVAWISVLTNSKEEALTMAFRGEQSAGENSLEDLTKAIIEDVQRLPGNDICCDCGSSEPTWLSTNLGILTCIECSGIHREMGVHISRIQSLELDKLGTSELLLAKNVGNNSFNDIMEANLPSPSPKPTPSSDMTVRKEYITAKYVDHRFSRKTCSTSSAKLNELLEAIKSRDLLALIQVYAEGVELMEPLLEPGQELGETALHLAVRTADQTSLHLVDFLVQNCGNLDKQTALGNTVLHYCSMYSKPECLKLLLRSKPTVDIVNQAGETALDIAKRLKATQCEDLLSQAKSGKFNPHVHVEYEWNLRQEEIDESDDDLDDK
NadD inh: NadD (S. aureus) enzyme inhibition. purified NadD enzyme, colorimetric absorbance read-out. AID 602399. hit rate 0.78% among 360,000. inhibition, % at 20 µM; in the data active = inhibition above about 26%
ARFGAP1 inh: rat ARFGAP1 inhibition; Arfgap1-stimulated ARF1 GTP hydrolysis, GDP FP detection; inhibition, % at 16.5 µM; hit rate 0.26% among 360,000;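 active = inhibition above a per-plate limit, mean inhibition of low control wells plus 3 SD, cut at about 25% in these data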
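Material: rat Arfgap1 catalytic domain, aa 1-136; also added: human ARF1(Δ1-17)-GTP substrate; compound dosing: one concentration, 16.5 µM, DMSO 1.26%; incubation: GTP hydrolysis reaction 2 h at 25 °C; measured by: Tracer-displacement fluorescence polarization with EDTA stop, 620/688 nm; evaluation: % inhibition from polarization; repeats: one replicate per compound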
rCAG RNA binder: binds r(CAG) RNA repeats; hit rate 1.3% among 370,000; r(CAG) RNA repeat, TO-PRO-1 dye displacement fluorescence; AID 651821; inhibition, % at 3 µM;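 active = inhibition above the plate cutoff, the mean of all test compounds on that plate plus 3 SD, cut at about 35% in these data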;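 also: higher means more dye released from RNA so lower well fluorescence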
rCAG bind conf: r(CAG) RNA repeat binding, confirmation; TO-PRO-1 dye displacement fluorescence; AID 652065; shares compounds with rCAG RNA binder; inhibition, % at 3 µM; hit rate 70% among 4,300;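 active = inhibition above a per-plate cutoff, the mean inhibition of sample wells plus 3 SD, cut at about 35% in these data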;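 also: loss of TO-PRO-1 fluorescence as compound displaces dye from 1x1 AA loop RNA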
DNA CAG counter: DNA CAG dye complex inhibition counter-screen; shares compounds with rCAG RNA binder; d(CAG) DNA oligo TO-PRO-1 dye displacement, fluorescence; inhibition, % at 3 µM; hit rate 94% among 4,300; AID 652068;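 active = inhibition above its plate's cutoff, the mean test-well inhibition plus 3 SD, cut at about 4.8% in these data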;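 also: hits displace the dye from DNA and so lower well fluorescence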
Each line names hits and unclear results; the compound was inactive in the other large screens (follow-up assays come after a bar, where shown). A selection: hits, their analogues and other compounds. The true share with any hit is near 2.2%.

CC(C)n1cc(C(=O)N2CCCC(N3CCN(c4cccc(Cl)c4)CC3)C2)cn1 (stereo not drawn)	none
CC1(c2nnnn2-c2ccc3c(c2)OCCO3)CCC(=O)N1CCc1c[nH]c2ccccc12 (stereo not drawn)	none
COc1cc(/C=C2\C(=N)N3N=C(S(C)(=O)=O)SC3=NC2=O)cc(OC)c1OCCOc1cccc(C)c1	NadD inh 31.5, rCAG RNA binder 50.7 | rCAG bind conf 88.7 | DNA CAG counter 68.6
Cc1ccc(S(=O)(=O)N2[C@@H](c3ccccc3F)C(C(=O)O)=CC[C@H]2c2ccc(C(C)C)cc2)cc1	rCAG RNA binder 76.8 | rCAG bind conf 81.1 | DNA CAG counter 47.1
Cc1noc(/C=C/c2ccco2)c1S(=O)(=O)N1CCC(C(=O)NC(C)c2ccccc2)CC1 (stereo not drawn)	none
O=C(O)c1cc(S(=O)(=O)N2CCN(C(=O)c3ccco3)CC2)c(Cl)cc1Cl	none
CCCOc1cccc(-c2cc(C(=O)N/N=C/c3ccccn3)c3ccccc3n2)c1	none
Cc1cccc(NC(=S)NC2CCSc3ccccc32)c1 (stereo not drawn)	none
CC(C)(C)c1ccc(N/N=C(\C#N)S(=O)(=O)C(C)(C)C)cc1	rCAG RNA binder 36.3 | rCAG bind conf 50.1 | DNA CAG counter 19.5
CCOC(=O)CC[C@@H]1CC[C@]2(CCCN(S(=O)(=O)C3CCCCC3)C2)O1	none (no result: ASAP1 inh, NadD inh, ARFGAP1 inh)
COc1ccc2nc3cc(Cl)ccc3c(Nc3ccc(O)c(CN4CCN(C)CC4)c3)c2c1	none
O=S(=O)(Nc1nc2ccccc2nc1Nc1ccc2c(c1)OCCO2)c1cccs1	rCAG RNA binder 90.9 | rCAG bind conf 82.7 | DNA CAG counter 51.1
Cc1ccc(-c2csc(NC(=O)C3CC=CCC3C(=O)O)c2C(=O)OC(C)C)cc1 (stereo not drawn)	rCAG RNA binder 50.6 | rCAG bind conf 58.0 | DNA CAG counter 19.0
Cc1ccc(CNC(=O)OC(C)(C)C)c(/C=C/S(=O)(=O)NC2CCCC2)c1	none (no result: ASAP1 inh, NadD inh, ARFGAP1 inh)
O=C(O)c1c2c(nc3ccc(S(=O)(=O)N4CCC(C(=O)NCc5ccc(Cl)cc5)CC4)cc13)CCCC2	rCAG RNA binder 42.2 | rCAG bind conf 40.4 | DNA CAG counter 13.1
COCCNc1nc(NCCOc2ccccc2)c2sc(-c3ccccc3)cc2n1	none
COCCN1C(=O)CSCC1(C)C(=O)NCc1ccccc1 (stereo not drawn)	none (no result: NadD inh)
O=C(NCCc1c[nH]c2ccccc12)c1ccc2c(c1)ncn2C1CCCCC1	none (no result: ASAP1 inh, NadD inh, ARFGAP1 inh)
CCCCCc1c2c(cc(O)c1C(=O)O)OC(=O)c1cc(C(=O)CCCC)c(OC)cc1O2	rCAG RNA binder 87.0 | rCAG bind conf 88.2 | DNA CAG counter 61.4
Cc1ccc(-n2c(C)cc(C(=O)NS(=O)(=O)c3ccc(C)cc3)c2C)cc1	rCAG RNA binder 39.7 | rCAG bind conf inactive | DNA CAG counter 9.7
O=C(Nc1c(C(=O)Nc2cccc3ccccc23)cnn1-c1ccccc1)c1ccco1	rCAG RNA binder 64 | rCAG bind conf 49 | DNA CAG counter 16
Cc1ccccc1NC(=O)C(C)OC(=O)CCC(=O)c1ccccc1 (stereo not drawn)	none
COc1cccc(C(O)c2nc(-c3cc4ccccc4o3)cs2)c1 (stereo not drawn)	none
O=C(CN1C(=O)S/C(=C\c2cccs2)C1=O)Nc1ccc(C(=O)O)c(O)c1	rCAG RNA binder 67.0 | rCAG bind conf 40.0 | DNA CAG counter 10.2
CCc1cc(C(=O)O)c(NC(=O)/C=C/c2ccc(OC)c(OC)c2)s1	rCAG RNA binder 56 | rCAG bind conf 40 | DNA CAG counter 9.9
O=C(O)CC/C(=N\Nc1ccc(S(=O)(=O)N2CCOCC2)cc1[N+](=O)[O-])c1cccs1	rCAG RNA binder 55.7 | rCAG bind conf 58.5 | DNA CAG counter 23.5
O=C(O)c1c2c(nc3ccc(S(=O)(=O)N4CCC(C(=O)NCc5ccccc5Cl)CC4)cc13)CCCC2	rCAG RNA binder 39.3 | rCAG bind conf 36.5 | DNA CAG counter 9.5
Cc1ccc(-c2[nH]nc(N)c2N=Nc2cccc(Cl)c2C)cc1	rCAG RNA binder 42 | rCAG bind conf inactive | DNA CAG counter 12
Cc1ccccc1C(=O)N[C@H](C(=O)N1CCC[C@H]1C(=O)NCCc1ccccc1Cl)C(C)C	none (no result: NadD inh)
S=C(NCc1ccccc1)NC1CCSc2ccccc21 (stereo not drawn)	rCAG RNA binder 53 | rCAG bind conf inactive | DNA CAG counter inactive

Screening results: PubChem BioAssay, several laboratories
